Source: PubChem (several laboratories)
Shown are actives, neighbours in structure and some others; about 1.5% of the full set was active somewhere.
Runt-CBFb FRET: blocks binding of human RUNX1 Runt domain to CBFb. Q01196+Q13951. Cerulean-Runt/Venus-CBFb FRET ratio 530/480, 1 h. inhibition, % at 20 µM. 0.46% of 220,000 active;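 active means inhibition over about 50% at 20 µM in the single-dose screen, limit read from the data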;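 further: 0% = DMSO wells and 100% = excess unlabeled CBFb competitor control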
Target sequence (Q01196 whole entry, looked up, the tested form may be a part): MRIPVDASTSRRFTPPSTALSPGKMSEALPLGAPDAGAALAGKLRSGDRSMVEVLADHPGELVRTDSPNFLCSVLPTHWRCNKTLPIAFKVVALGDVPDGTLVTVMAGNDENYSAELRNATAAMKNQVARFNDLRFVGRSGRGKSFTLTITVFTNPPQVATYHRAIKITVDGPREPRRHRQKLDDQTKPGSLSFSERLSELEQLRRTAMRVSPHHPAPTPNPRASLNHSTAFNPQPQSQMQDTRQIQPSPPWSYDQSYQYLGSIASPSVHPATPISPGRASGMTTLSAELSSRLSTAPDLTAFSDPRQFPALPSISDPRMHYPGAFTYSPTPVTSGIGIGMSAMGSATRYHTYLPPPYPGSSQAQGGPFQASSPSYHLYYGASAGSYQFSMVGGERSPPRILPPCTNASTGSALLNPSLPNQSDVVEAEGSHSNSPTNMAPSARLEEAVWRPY
Target sequence (Q13951 whole entry, looked up, the tested form may be a part): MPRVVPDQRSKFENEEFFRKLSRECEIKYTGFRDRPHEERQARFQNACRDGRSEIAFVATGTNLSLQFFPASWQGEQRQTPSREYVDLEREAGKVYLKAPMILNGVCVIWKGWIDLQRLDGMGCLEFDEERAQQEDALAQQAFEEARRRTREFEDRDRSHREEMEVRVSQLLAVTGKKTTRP
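System: Cerulean-labeled Runt domain protein | Quantity: 100 nM of each labeled protein | Schedule: 1 h compound exposure, room temperature | Detection: Fluorescence energy transfer, 422 nm excitation, 530/480 nm emission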
Hck-Nef inh: inhibitors of human Hck kinase activated by Nef. AID 463187. P08631. inhibition, % at 20 µM. Recombinant Hck-YEEI plus Nef, Z-Lyte FRET kinase assay. 0.68% of 220,000 active;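 active means Hck-Nef kinase inhibition above about 50%, limit read from the data; inactive means inhibition below that limit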;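 further: 0% = DMSO with Hck plus Nef and 100% = Hck alone without Nef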
Runt-SMMHC FRET: inhibitors of human RUNX1 Runt domain binding to CBFb-SMMHC; 0.74% of 220,000 active; AID 1434; Q01196+Q13951; inhibition, % at 20 µM; Cerulean-Runt/Venus-CBFb-SMMHC FRET ratio 530/480, 1 h;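 active means mean inhibition across duplicate retests at 20 µM reaching about 50%, limit read from the data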;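 further: 0% = DMSO wells and 100% = wells with excess untagged CBFb-SMMHC; inhibitors lower the FRET ratio by blocking Runt binding to CBFb-SMMHC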
RanGTP-Imp inh: inhibitors of RanGTP-importin-beta interaction, primary screen, biochemical, FRET, CFP-Ran, YFP-importin-beta, homogeneous | cell-free CFP-Ran/YFP-importin-beta FRET ratio | inhibition, % (concentration not given with the values) | 1.1% of 300,000 active;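 active means more than half of the replicate wells show a fall in the fluorescence ratio signal beyond about 16%, limit read from the data, passing the limit was not always enough; inconclusive means exactly half of the replicate wells pass the set limit; inactive means fewer than half of replicates pass the limit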;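 further: 0% = DMSO wells and 100% = Ran loaded with GDP instead of GTP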
CaV13 FRET inh: Primary screen for inhibitors of IQ motif and Ca2+-dependent inactivation inhibitor domain binding in CACNA1D, Förster resonance energy transfer in living cells, …; HEK cells, CFP/YFP FRET ICDI-IQ, plate reader, 10 min; percent FRET-ratio fall versus neutral wells; inhibition, % at 12.3 µM; 0.098% of 340,000 active; AID 743397;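 active means mean replicate inhibition of at least 30% and at least 1% of replicates passing that level; inconclusive means only one of the two criteria is met; inactive means neither criterion is met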;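 further: 0% = median of the neutral control wells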
Hck-Nef confirm: confirmation of Hck-Nef kinase inhibitors | AID 463188 | Recombinant Hck-YEEI:Nef, Z-Lyte FRET kinase assay | 28% of 1,300 active | shares compounds with Hck-Nef inh | calls only at 10 µM;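 active means average inhibition of at least 50%, with Z-scores no higher than 3 in both the phospho-tyrosine peptide and fluorescence counterscreens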
* marks the source's active call; other numbers are inactive results; i = inactive; ? = inconclusive; / = not tested or not shown; + = active, no number.

SMILES	Runt-CBFb FRET	Hck-Nef inh	Runt-SMMHC FRET	RanGTP-Imp inh	CaV13 FRET inh	Hck-Nef confirm
CCC(=C(c1ccc(OC)cc1)c1ccc(OC)cc1)c1cn(CC(O)CN2CCN(C)CC2)c2ccccc12 (stereo unspecified)	-1	111*	0	/	-6	i
COc1ccc(OC)c(C2C(C#N)=C(N)Oc3cc(N)ccc32)c1 (stereo unspecified)	30	-6	33	47*	-6	/
O=C(Nc1ccc2c(c1)OCCO2)c1cc(-c2ccccn2)nc2ccc(Br)cc12	0	78*	-10	6	-5	i
COc1cccc(C2CN(c3ccc(F)cc3F)N=C2c2cccs2)c1OC (stereo unspecified)	25	38	75	?	-7	/
Cc1ccc(C(=O)NC(C)c2nc3ccccc3n2CC(=O)Nc2c(C)cc(C)cc2C)cc1 (stereo unspecified)	-2	57*	0	-1	/	i
COC(=O)c1cc(Cl)c(N)cc1OC	-3	-5	-3	-6	-9	/
Cc1c(C(=O)NCc2cccc([N+](=O)[O-])c2)sc(=O)n1Cc1ccc(F)cc1	/	/	/	/	8	/
S=C(Nc1ccc(Nc2ccccc2)cc1)Nc1ccccn1	16	94*	7	-2	-8	/
Cc1ccc(NC(=O)CN2C(=O)N/C(=C/c3cc(C)n(-c4ccc(C(=O)O)cc4)c3C)C2=O)cc1	0	56*	-8	/	-2	i
CS(=O)(=O)c1ccc(Cl)c(C(=O)NC2CCSc3ccccc32)c1 (stereo unspecified)	/	/	/	?	-7	/
N#Cc1ccc(C2=CC(=O)C[C@H](c3ccc4c(c3)OCO4)C2)cc1	/	/	/	/	-4	/
O=C(CSc1nc(-c2ccc(F)cc2)nc2c1Cc1ccccc1O2)Nc1ccc(C(=O)O)cc1	43	145*	-3	/	-1	+
O=C(N=c1ccn(-c2nc3ccccc3nc2NS(=O)(=O)c2ccc(Cl)cc2)cc1)c1cccs1	-305	6	-162	-72	-113	/
COc1cc2c(cc1OC)CN(c1nc(-c3cccnc3)nc3ccccc13)CC2	-9	68*	-9	-3	-7	+
COc1ccc(CNC(=O)c2cnc(C)cn2)cc1	-2	1	-4	0	-5	/
CC1CCC2(CC1)NC(=O)N(NC(=O)c1cccs1)C2=O (stereo unspecified)	/	/	/	/	-2	/
CN(CC(=O)Nc1ccc(F)c(F)c1)S(=O)(=O)c1cccs1	/	/	/	3	-7	/
CCOC(=O)c1c(C)n(C)c2ccc(OC)c([N+](=O)[O-])c12	1	20	1	4	7	/
CC(C)(C)c1cc(-c2csc(Nc3ccccc3)[n+]2Cc2ccc(C(=O)O)cc2)cc(C(C)(C)C)c1O	-4	76*	-12	-2	/	i
Cc1ccccc1CC(=O)NCc1cccnc1	/	/	/	-4	-19	/
COc1ccc(CNC(=O)c2sc(=O)n(Cc3ccc(C)cc3)c2C)cc1OC	/	/	/	/	55*	/
O=C(CSc1nc2ccccc2o1)c1cc2ccccc2oc1=O	-1	0	-11	/	/	/
CCCCn1nnnc1C1(C)CCC(=O)N1CCCn1ccnc1 (stereo unspecified)	/	/	/	/	-6	/
c1ccc(-n2cnc3ccccc32)nc1	/	/	/	-1	0	/
Cc1cc(C)nc(N/N=C/c2cn[nH]c2-c2ccccc2)n1	0	4	2	0	-5	/
SMILES	Runt-CBFb FRET	Hck-Nef inh	Runt-SMMHC FRET	RanGTP-Imp inh	CaV13 FRET inh	Hck-Nef confirm
COc1ccc(/C=N\NC(=O)c2ccccc2F)cc1COc1ccc(F)cc1F	/	/	/	2	-6	/
Cc1cccn2c(=O)c3cc(C#N)c(=NC(=O)c4cccs4)n(CCCOC(C)C)c3nc12	79*	106*	88*	81*	11	i
CSc1nc(N(C)CCO)c2sc3nc(-c4ccco4)c4c(c3c2n1)CCC4	-11	89*	-80	-2	/	i
O=C1NN(c2ccccc2)C(=O)/C1=C/c1coc2ccccc2c1=O	-2	88*	-1	-2	-7	+
COCCN=c1scc(-c2ccco2)n1/N=C/c1ccc(O)c(O)c1O	39	59*	19	/	3	+
C=CCn1c(=O)/c(=C/c2ccc(Cl)cc2)s/c1=C(/C#N)c1nnc2n1CCCCC2	-15	-2	-22	-5	-6	/
CC(=O)[C@@H]1[C@@H](C(=O)c2ccc(F)cc2)[C@]2(C(=O)Nc3ccccc32)[C@H]2C=Cc3cc(F)ccc3N12	10	20	4	-3	-1	/
CC(=O)NCc1ccc(C(=O)CCl)s1	-2	26	0	-2	-5	/
COc1cc2oc3cc(C#Cc4ccc(N)cc4)ccc3c(=O)c2cc1OC	/	/	/	-4	-16	/
COc1nc(N(C)S(=O)(=O)c2ccc(C)cc2)nc(C)c1Cl	0	-4	-1	/	-7	/
Cc1nc2ccc3nc(NC(=O)c4ccco4)sc3c2s1	/	0	/	2	-7	/
O=C(N=Nc1c(O)n(C2OC(=O)c3ccccc32)c2ccccc12)c1ccco1 (stereo unspecified)	-8	65*	-3	3	/	i
Cc1ccc(-c2c(C#N)c(N)n3c(nc4ccccc43)c2C#N)cc1	58*	26	118*	-1	-7	/
Cc1c(C(=O)Oc2ccc(-c3cnc4ccccc4n3)cc2)cccc1[N+](=O)[O-]	15	5	7	2	-2	/
COc1ccc(/C=N/NC(=O)c2cc(C(C)(C)C)[nH]n2)cc1COc1ccc(F)cc1F	-2	58*	-1	51*	3	i
COc1ccc(-c2cc(=O)c3c(O)c(OC)c(O)cc3o2)cc1	2	67*	-3	7	/	i
NS(=O)(=O)c1ccc(N2N=C(c3ccc(Br)cc3)CC2c2ccc(F)cc2)cc1 (stereo unspecified)	13	117*	26	23*	/	i
COc1ccccc1C(=O)Nc1ccc(-c2nnn(CC(=O)NCc3ccco3)n2)cc1	0	51*	-3	2	-3	i
CC(C)C1Cc2[nH]c(=O)c(C(=O)O)cc2CO1 (stereo unspecified)	-1	75*	-4	4	-6	i
O=C(Nc1cccc(S(=O)(=O)N2CCCCC2)c1)C1CC(=O)N(Cc2ccco2)C1 (stereo unspecified)	1	15	-3	40*	-6	/
Cc1ccc(CN2CCN(Cc3cnc(N4CCOCC4)s3)CC2CCO)o1 (stereo unspecified)	1	61*	-3	?	-3	i
CC1(OC(=O)C2CCCC2)C(=O)C=C2C=C(c3ccsc3)OC=C2C1=O (stereo unspecified)	7	62*	3	1	-6	+
N=C1S/C(=C\c2ccc(-c3cccc(Cl)c3)o2)C(=O)N1c1nccs1	40	51*	12	-13	-6	i
